The test system of data set [1] is RBL-2H3. Nature of the data set: Anti-inflammatory activity in IgE sensitized and DNP-BSA-stimulated rat RBL2H3 cells assessed as reduction of IL4 secretion preincubated for 2 hrs followed by DNP-BSA stimulation for 18 hrs by ELISA. It counts as functional, cell-based. The procedure, abridged: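 IgE-sensitized cells (overnight, 37 °C) pretreated with compounds 2 h, then challenged with 1 µg/mL DNP-BSA for 18 h; IL-4 in supernatant quantified by ELISA kit. Cells seeded in 48-well plates overnight; triplicate, mean ± SEM.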

The test system of data set [2] is RBL-2H3. Put plainly: Cytotoxicity against rat RBL2H3 cells at 5 and 20 uM after 24 hrs by MTS assay. To be noted: rbl-2h3, 24 h. It counts as cell-based. The essentials:
(§1)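 RBL-2H3 (seeded overnight) or RAW264.7 cells exposed to 5 and 20 µM samples for 24 h; viability by MTS; three independent experiments, mean ± SEM.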

In data set [3] the test system is RAW264.7. Put plainly: Anti-inflammatory activity in mouse RAW264.7 cells assessed as inhibition of LPS-induced nitric oxide production preincubated for 2 hrs followed by LPS addition measured after 24 hrs by Griess method. Type of data set: functional, cell-based. The procedure, abridged:
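Following 2 h sample pretreatment, LPS added for 24 h; supernatant NO read with Griess reagent; triplicate, mean ± SEM.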

Data set [4] has as its target Transcription factor p65 (Homo sapiens) (UniProt Q04206). Put plainly: Inhibition of PMA-induced NFkappaB P65 activation (unknown origin) expressed in human HEK293T cells transfected with pNF-kappaB-SEAP preincubated for 2 hrs followed by PMA stimulation measured after overnight incubation by NFkappaB reporter gene assay. Type of data set: cell-based. The procedure, abridged: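 293T cells carrying pNFκB-SEAP reporter plasmid, pretreated with samples then PMA-stimulated; NF-κB transcription read as SEAP; triplicate, mean ± SEM.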

Data set [5] concerns RAW264.7. Nature of the data set: Anti-inflammatory activity in mouse RAW264.7 cells assessed as inhibition of LPS-induced TNF-alpha production at 20 uM preincubated for 2 hrs followed by LPS addition measured after 24 hrs by ELISA. It counts as functional, cell-based. The essentials:
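Cells pretreated 2 h with compounds (20 µM) before LPS (500 ng/mL) for 24 h; supernatant TNF-α by ELISA kit; triplicate, mean ± SEM.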

Data set [6] has as its target Transcription factor p65 (Mus musculus) (UniProt Q04207). Nature of the data set: Inhibition of NFkappaB nuclear translocation in LPS-stimulated mouse RAW264.7 cells at 20 uM pretreated for 2 hrs followed by LPS-induction by DAPI-staining based immunofluorescence microscopic method. It counts as cell-based. The essentials:
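Cells in eight-well glass chambers preincubated 2 h with samples (20 µM) or Bay 11-7082 before LPS 1 µg/mL; immunostaining with polyclonal anti-p65 and Alexa Fluor 488 secondary to view nuclear translocation.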

Data set [7] relates to RBL-2H3. Nature of the data set: Anti-inflammatory activity in PMA/A23187-stimulated rat RBL2H3 cells assessed as reduction of beta-hexosaminidase secretion preincubated for 1 hr followed by PMA/A23187 stimulation for 1 hr using 4-nitrophenyl-N-acetyl-beta-D-glucosaminide substrate. Type of data set: functional, cell-based. The procedure, abridged: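 After overnight plating, cells pretreated 1 h then stimulated with 30 ng/mL PMA plus 350 ng/mL A23187 for 1 h; supernatants collected for β-hexosaminidase detection; triplicate, mean ± SEM.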

Data set [8] has as its system RAW264.7. Nature of the data set: Cytotoxicity against mouse RAW264.7 cells at 5 and 20 uM after 24 hrs by MTS assay. It counts as cell-based. To be noted: raw264.7, 24 h. The procedure, abridged:
as §1

Data set [9] has as its system RBL-2H3. Nature of the data set: Anti-inflammatory activity in PMA/A23187-stimulated rat RBL2H3 cells assessed as reduction of IL4 secretion preincubated for 2 hrs followed by PMA/A23187 stimulation for 18 hrs by ELISA. It counts as functional, cell-based. The essentials: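 Cells plated overnight, pretreated 2 h, then stimulated with 30 ng/mL PMA plus 350 ng/mL A23187 for 18 h; supernatant IL-4 by ELISA kit; triplicate, mean ± SEM.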

Data set [10] concerns RAW264.7. Nature of the data set: Anti-inflammatory activity in mouse RAW264.7 cells assessed as reduction in LPS-stimulated iNOS protein expression at 20 uM preincubated for 2 hrs followed by LPS addition measured after 18 hrs by Western blot analysis. It counts as functional, cell-based. The essentials: (§2)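 Pretreatment 2 h with samples (20 µM) then LPS 200 ng/mL for 18 h; COX-2 and iNOS protein by Western blot.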

Data set [11] has as its system RAW264.7. Put plainly: Anti-inflammatory activity in mouse RAW264.7 cells assessed as reduction in LPS-stimulated COX2 protein expression at 20 uM preincubated for 2 hrs followed by LPS addition measured after 18 hrs by Western blot analysis. It counts as functional, cell-based. The essentials:
as §2

Activity calls are given as the source filed them. No cut-off for these calls is given here.

Chain of Transcription factor p65 (Mus musculus) (Q04207 whole entry): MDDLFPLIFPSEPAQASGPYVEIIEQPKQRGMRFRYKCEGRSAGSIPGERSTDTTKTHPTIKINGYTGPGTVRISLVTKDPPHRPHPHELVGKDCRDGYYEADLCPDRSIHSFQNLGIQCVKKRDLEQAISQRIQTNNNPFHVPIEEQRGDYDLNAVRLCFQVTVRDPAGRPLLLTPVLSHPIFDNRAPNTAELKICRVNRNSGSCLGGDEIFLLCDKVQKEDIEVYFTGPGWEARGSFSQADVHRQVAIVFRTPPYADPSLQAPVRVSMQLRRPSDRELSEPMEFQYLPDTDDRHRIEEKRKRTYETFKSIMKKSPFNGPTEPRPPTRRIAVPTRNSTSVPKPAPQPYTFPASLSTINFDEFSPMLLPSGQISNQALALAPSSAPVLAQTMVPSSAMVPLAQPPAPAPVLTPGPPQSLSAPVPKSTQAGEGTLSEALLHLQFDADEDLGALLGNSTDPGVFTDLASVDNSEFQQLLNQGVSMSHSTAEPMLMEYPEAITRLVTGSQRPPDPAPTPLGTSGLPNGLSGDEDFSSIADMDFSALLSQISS
Chain of Transcription factor p65 (Homo sapiens) (Q04206 whole entry): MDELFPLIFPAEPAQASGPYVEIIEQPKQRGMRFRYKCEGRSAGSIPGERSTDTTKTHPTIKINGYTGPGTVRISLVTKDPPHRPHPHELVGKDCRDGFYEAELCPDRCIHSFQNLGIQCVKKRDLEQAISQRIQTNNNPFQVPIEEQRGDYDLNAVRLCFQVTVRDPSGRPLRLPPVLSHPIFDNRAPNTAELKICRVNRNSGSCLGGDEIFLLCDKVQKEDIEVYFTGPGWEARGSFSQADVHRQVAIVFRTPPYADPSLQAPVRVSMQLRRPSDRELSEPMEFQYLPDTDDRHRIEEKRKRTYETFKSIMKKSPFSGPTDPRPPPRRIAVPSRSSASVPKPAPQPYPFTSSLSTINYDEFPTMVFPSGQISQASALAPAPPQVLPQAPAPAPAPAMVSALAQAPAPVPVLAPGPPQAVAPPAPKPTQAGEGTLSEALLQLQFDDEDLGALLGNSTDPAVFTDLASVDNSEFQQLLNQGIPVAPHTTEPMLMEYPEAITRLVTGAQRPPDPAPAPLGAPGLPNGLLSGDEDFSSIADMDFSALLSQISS

Turning to `C[C@@H]1CC[C@]2(C(=O)O)CC[C@]3(C)C(=CC[C@@H]4[C@@]5(C)CC[C@H](O[C@@H]6OC[C@H](O)[C@H](O)[C@H]6O)C(C)(C)[C@@H]5CC[C@]43C)[C@@H]2[C@]1(C)O`, the Activity entry in data set [1] was “Dose-dependent effect”; in data set [2], “Non-Toxic”; in data set [8] it was “Non-Toxic”; in data set [9] it was “Dose-dependent effect”. Besides, the outcome in data set [3], in [5] and in data set [7] was Active. Moreover, the inhibition result in data set [4] was “Dose-dependent effect”. For the same molecule, the “NFkappaB nuclear translocation inhibition (qualitative call)” value in data set [6] is “Active”.

On to `COc1cc2c(=O)oc3c(OC)c(OC)cc4c(=O)oc(c1O)c2c34`, for which the Activity entry in data set [2] and in data set [8] was “Toxic” in each case.

As for `CC1=C2C3=CC[C@@H]4[C@@]5(C)CC[C@H](O[C@@H]6OC[C@H](O)[C@H](O)[C@H]6O)C(C)(C)[C@@H]5CC[C@@]4(C)[C@]3(C)CC[C@@]2(C(=O)O[C@@H]2O[C@H](CO)[C@@H](O)[C@H](O)[C@H]2O)CC[C@H]1C`, the result in data set [10], in [11], in [3], in data set [5] and in data set [7] was Active. Further, the Activity result in data set [1] is “Dose-dependent effect”; in data set [2] it was “Non-Toxic”; in data set [8] it was “Non-Toxic”; in [9], “Dose-dependent effect”. The inhibition entry in data set [4] was “Dose-dependent effect”. For the same molecule, the “NFkappaB nuclear translocation inhibition (qualitative call)” value in [6] was “Active”.

Consider `Cc1ccc(S(=O)(=O)/C=C/C#N)cc1`, for which the “NFkappaB nuclear translocation inhibition (qualitative call)” value in data set [6] was “Active”.

Consider `C=CCc1ccc(O[C@@H]2O[C@H](CO[C@@H]3OC[C@@H](O)[C@H](O)[C@H]3O)[C@@H](O)[C@H](O)[C@H]2O)cc1`, for which the outcome in [10], in data set [11], in data set [3], in data set [5] and in [7] was Active. Further, the Activity entry was “Dose-dependent effect” in data set [1], “Non-Toxic” in [2], “Non-Toxic” in data set [8] and “Dose-dependent effect” in data set [9].

As to `Cc1ccc(-c2cc(C(F)(F)F)nn2-c2ccc(S(N)(=O)=O)cc2)cc1`, the outcome in data set [11] was Active.

Turning to `C[C@@H]1CC[C@]2(C(=O)O[C@@H]3O[C@H](CO)[C@@H](O)[C@H](O)[C@H]3O)CC[C@]3(C)C(=CC[C@@H]4[C@@]5(C)C[C@@H](O)[C@@H](O)C(C)(C)[C@@H]5CC[C@]43C)[C@@H]2[C@]1(C)O`, the Activity entry in data set [1] is “Dose-dependent effect”; in [2], “Non-Toxic”; in data set [8] it was “Non-Toxic”; in [9] it was “Dose-dependent effect”. Besides, the result in [5] and in data set [7] was Active.

Consider `CC(CCCC(C)(C)O)CCO[C@@H]1O[C@H](CO[C@@H]2O[C@@H](CO)[C@H](O)[C@H]2O)[C@@H](O)[C@H](O)[C@H]1O` (stereo not given in full), for which the outcome in data set [10], in data set [11], in [3], in [5] and in data set [7] was Active. Further, the Activity entry in [1] is “Dose-dependent effect”; in data set [2], “Non-Toxic”; in data set [8], “Non-Toxic”; in data set [9], “Dose-dependent effect”. Besides, the inhibition result in [4] was “Dose-dependent effect”. For the same molecule, the “NFkappaB nuclear translocation inhibition (qualitative call)” value in data set [6] is “Active”.

Values taken from ChEMBL document CHEMBL4118175, “Anti-allergic inflammatory components from Sanguisorba officinalis L” (Bioorg Med Chem Lett, 2018).
